Data on 9 compounds can be found in ChEMBL document CHEMBL1139616, “Nitrone derivatives of trolox as neuroprotective agents” (Bioorg Med Chem Lett, 2005).

Molecules are shown by their SMILES.

For one experiment, the species on record is Rattus norvegicus. The experiment in a line: In vitro inhibitory concentration against lipid peroxidation (LPO). Type of experiment: functional. The method in brief: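 Brain mitochondria from male LATI Wistar rats (0.3 mg protein) in 25 mM Tris–HCl pH 7.4 with 0.2 mM ascorbic acid, with or without compound. Peroxidation started with 0.2 mM FeSO4, 60 min at 37 °C. Stopped with 20% TCA, centrifuged, supernatant boiled 20 min with 0.5% thiobarbituric acid. TBA-reactive products read at 535 nm.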
Take `CC(C)(C)/[N+]([O-])=C/c1ccccc1`: the IC50 (commonly the midpoint of a concentration-inhibition curve) amounted to 16 µM.

Turning to `CC(C)(C)/[N+]([O-])=C/c1ccc(S(=O)(=O)[O-])cc1S(=O)(=O)[O-].[Na+].[Na+]`, the IC50 is 5490 µM. This IC50 is about 340-fold higher than that of the compound before.

Consider `COc1c(C)c(C)c2c(c1C)CCC(C)(/C=[N+](\[O-])C(C)(C)C)O2` (configuration not stated), for which the IC50 turned out to be 23 µM.

In the case of `Cc1c(C)c2c(c(C)c1O)CCC(C)(/C=[N+](\[O-])C1CC1)O2` (configuration not stated), the IC50 came to 0.68 µM.

With `CC(=O)Oc1c(C)c(C)c2c(c1C)CCC(C)(/C=[N+](\[O-])C(C)(C)C)O2` (configuration not stated), the midpoint of inhibition, the IC50, lay at 10 µM.

Consider `Cc1c(C)c2c(c(C)c1O)CCC(C)(/C=[N+](\[O-])C(C)(C)C)O2` (configuration not stated), for which half-maximal inhibition (IC50) required 2 µM.

Compound `COc1c(C)c(C)c2c(c1C)CCC(C)(/C=[N+](\[O-])C1CC1)O2` (configuration not stated) showed an IC50 of 20 µM.

`CC(=O)Oc1c(C)c(C)c2c(c1C)CCC(C)(/C=[N+](\[O-])C1CC1)O2` (configuration not stated) gave an IC50 of 3.7 µM.

In the case of `Cc1c(C)c2c(c(C)c1O)CCC(C)(C(=O)O)O2` (configuration not stated) [TROLOX], half-maximal inhibition (IC50) required 25 µM.

The species named for a further experiment is Rattus norvegicus. As to the kind of experiment: In vitro inhibitory concentration against hydroxyl radical (-OH); (na: not active). Type of experiment: functional.
As to `COc1c(C)c(C)c2c(c1C)CCC(C)(/C=[N+](\[O-])C(C)(C)C)O2` (configuration not stated), the IC50 entry was “Not Active”.

As to `CC(=O)Oc1c(C)c(C)c2c(c1C)CCC(C)(/C=[N+](\[O-])C(C)(C)C)O2` (configuration not stated), the IC50 result is given as “Not Active”.

On to `COc1c(C)c(C)c2c(c1C)CCC(C)(/C=[N+](\[O-])C1CC1)O2` (configuration not stated), for which the IC50 result is “Not Active”.

With `CC(=O)Oc1c(C)c(C)c2c(c1C)CCC(C)(/C=[N+](\[O-])C1CC1)O2` (configuration not stated), the IC50 entry is “Not Active”.

For a further experiment, the species on record is Rattus norvegicus. The experiment in a line: In vitro inhibitory concentration against peroxynitrite (ONOO-): using pyrogallol red bleaching assay. In kind it is functional. The method in brief: (§1)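 Peroxynitrite scavenging measured as pyrogallol red bleaching at 542 nm. ONOO- prepared essentially by the Hughes and Nicklin method.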
Take `COc1c(C)c(C)c2c(c1C)CCC(C)(/C=[N+](\[O-])C(C)(C)C)O2` (configuration not stated): the IC50 was found to be 3700 µM.

`Cc1c(C)c2c(c(C)c1O)CCC(C)(/C=[N+](\[O-])C1CC1)O2` (configuration not stated) gave a half-maximal inhibitory concentration (IC50) of 1100 µM.

Take `Cc1c(C)c2c(c(C)c1O)CCC(C)(/C=[N+](\[O-])C(C)(C)C)O2` (configuration not stated): the IC50 was found to be 3200 µM.

Take `COc1c(C)c(C)c2c(c1C)CCC(C)(/C=[N+](\[O-])C1CC1)O2` (configuration not stated): the IC50 was determined as 1200 µM.

In the case of `CC(=O)Oc1c(C)c(C)c2c(c1C)CCC(C)(/C=[N+](\[O-])C1CC1)O2` (configuration not stated), the IC50 came out at 590 µM.

For `Cc1c(C)c2c(c(C)c1O)CCC(C)(C(=O)O)O2` (configuration not stated) [TROLOX], half-maximal inhibition (IC50) was put at 550 µM.

A further experiment is filed under the species Rattus norvegicus. The experiment in a line: In vitro inhibitory concentration against Total peroxyl radical-trapping antioxidant parameter(TRAP). In kind it is functional. In a few lines: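 Total peroxyl radical-trapping antioxidant parameter taken from spectrophotometric reading at 417 nm of the ABTS cation radical, which forms by one-electron oxidation.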
For `CC(C)(C)/[N+]([O-])=C/c1ccccc1`, the half-inhibitory concentration (IC50) worked out at 3060 µM.

Turning to `CC(C)(C)/[N+]([O-])=C/c1ccc(S(=O)(=O)[O-])cc1S(=O)(=O)[O-].[Na+].[Na+]`, the IC50 was 437 µM.

Turning to `COc1c(C)c(C)c2c(c1C)CCC(C)(/C=[N+](\[O-])C(C)(C)C)O2` (configuration not stated), the midpoint of inhibition, the IC50, lay at 2940 µM.

Turning to `Cc1c(C)c2c(c(C)c1O)CCC(C)(/C=[N+](\[O-])C1CC1)O2` (configuration not stated), half-maximal inhibition (IC50) was put at 6 µM.

Regarding `CC(=O)Oc1c(C)c(C)c2c(c1C)CCC(C)(/C=[N+](\[O-])C(C)(C)C)O2` (configuration not stated), the IC50 is 895 µM.

Compound `Cc1c(C)c2c(c(C)c1O)CCC(C)(/C=[N+](\[O-])C(C)(C)C)O2` (configuration not stated) came in with a half-maximal inhibitory concentration (IC50) of 5.5 µM.

`COc1c(C)c(C)c2c(c1C)CCC(C)(/C=[N+](\[O-])C1CC1)O2` (configuration not stated) yielded an IC50 of 296 µM.

`CC(=O)Oc1c(C)c(C)c2c(c1C)CCC(C)(/C=[N+](\[O-])C1CC1)O2` (configuration not stated) registered an IC50 of 117 µM.

In the case of `Cc1c(C)c2c(c(C)c1O)CCC(C)(C(=O)O)O2` (configuration not stated) [TROLOX], the IC50 was 10 µM. This IC50 is about 12-fold lower than that of the compound before.

For a further experiment, the species on record is Rattus norvegicus. As to the kind of experiment: In vitro inhibitory concentration against NO ([…]); (na: not active). Type of experiment: functional. The method in brief: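 NO generated by thermal breakdown of cupferron (0.2% in ethanol) at 40 °C. Samples at 0.3–100 mM in ethanol mixed with Griess–Ilosvay reagent (0.2% N-(1-naphthyl)ethylenediamine in 0.4 M HCl plus 2% sulfanilamide in 4 M HCl). Free NO estimated indirectly from its nitrite/nitrate products, absorbance read at 540 nm.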
In the case of `CC(C)(C)/[N+]([O-])=C/c1ccc(S(=O)(=O)[O-])cc1S(=O)(=O)[O-].[Na+].[Na+]`, the IC50 entry is “Not Active”.

For a further experiment, the species on record is Rattus norvegicus. As to the kind of experiment: In vitro inhibitory concentration against peroxynitrite (ONOO-): using pyrogallol red bleaching assay; (na: not active). In kind it is functional. In a few lines: as §1
As for `CC(C)(C)/[N+]([O-])=C/c1ccccc1`, the half-inhibitory concentration (IC50) result is “Not Active”.

Turning to `CC(C)(C)/[N+]([O-])=C/c1ccc(S(=O)(=O)[O-])cc1S(=O)(=O)[O-].[Na+].[Na+]`, the half-inhibitory concentration (IC50) result was “Not Active”.

`CC(=O)Oc1c(C)c(C)c2c(c1C)CCC(C)(/C=[N+](\[O-])C(C)(C)C)O2` (configuration not stated): the IC50 result is on record as “Not Active”.

The species entered for a further experiment is Rattus norvegicus. As to the kind of experiment: In vitro inhibitory concentration against hydroxyl radical (-OH). Type of experiment: functional.
Compound `CC(C)(C)/[N+]([O-])=C/c1ccccc1` gave an IC50 of 43000 µM.

Consider `CC(C)(C)/[N+]([O-])=C/c1ccc(S(=O)(=O)[O-])cc1S(=O)(=O)[O-].[Na+].[Na+]`, for which the IC50 is 1500 µM.

Take `Cc1c(C)c2c(c(C)c1O)CCC(C)(/C=[N+](\[O-])C1CC1)O2` (configuration not stated): the IC50 worked out at 150 µM.

As for `Cc1c(C)c2c(c(C)c1O)CCC(C)(/C=[N+](\[O-])C(C)(C)C)O2` (configuration not stated), the IC50 is 170 µM.

`Cc1c(C)c2c(c(C)c1O)CCC(C)(C(=O)O)O2` (configuration not stated) [TROLOX] showed an IC50 of 60 µM.
